Holding throughout (type): protein assay
The target of assay [1] is T1, Tubulin (Bos taurus) (UniProt Q6B856+Q862L2+Q862F3). The assay can be described thus: The compound was evaluated for its effect on tubulin polymerization in the presence of MAPS as rate =change in OD340/min. A digest of the protocol:
(§1)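 MAP-rich tubulin, thawed just before the reaction. Buffer A (0.1 M MES pH 6.7, 1.0 mM MgCl2, 0.5 mM EGTA) containing 1 mM analogue (or analogue plus 1 mM spermine), equilibrated at 37 °C. Started by 7.5-fold dilution of 7.5 mg/mL tubulin. OD340 followed from 30 s, equilibrium read at 20 min. At least three determinations, variation ≤10%.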

Assay [2] addresses T1, Tubulin (Bos taurus). The experiment in a line: The compound (1 mM) + spermine (1 mM) mixture was evaluated for its effects on tubulin polymerization in the presence of MAPS as rate =change in OD340/min. The essentials: as §1
Assay [3] deals with T1, Tubulin (Bos taurus). The assay can be described thus: The compound was evaluated for its effect on tubulin polymerization in the absence of MAPS as rate =change in OD340/min. The essentials: (§2)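 MAP-free purified tubulin, thawed immediately before use. Buffer A (0.1 M MES pH 6.7, 1.0 mM MgCl2, 0.5 mM EGTA), no GTP or organic solvent, with 1 mM analogue (or analogue plus 1 mM spermine), warmed to 37 °C. Started by 10-fold dilution of 10 mg/mL tubulin. OD340 followed from 30 s, equilibrium read at 10 min. At least three determinations, variation ≤10%.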

Assay [4] has as its target T1, Tubulin (Bos taurus). The experiment in a line: The compound (1 mM) + spermine (1 mM) mixture was evaluated for its effects on tubulin polymerization in the presence of MAPS as equilibrium reading (20 min reading). A digest of the protocol:
as §1

The target in assay [5] is T1, Tubulin (Bos taurus). The assay can be described thus: The compound was evaluated for its effect on tubulin polymerization in the presence of MAPS as equilibrium reading (20 min reading). A digest of the protocol: as §1
The target in assay [6] is T1, Tubulin (Bos taurus). The experiment in a line: The compound (1 mM) + spermine (1 mM) mixture was evaluated for its effect on tubulin polymerization in the absence of MAPS as rate =change in OD340/min. The essentials: as §2
Assay [7] addresses T1, Tubulin (Bos taurus). The assay can be described thus: The compound was evaluated for its effect on tubulin polymerization in the absence of MAPS as equilibrium reading (10 min reading). The essentials: as §2
Assay [8] addresses T1, Tubulin (Bos taurus). The assay can be described thus: The compound (1 mM) + spermine (1 mM) mixture was evaluated for its effects on tubulin polymerization in the absence of MAPS as equilibrium reading (10 min reading). The essentials:
as §2

The values that follow come from ChEMBL document CHEMBL1132707, “1-(N-alkylamino)-11-(N-ethylamino)-4,8-diazaundecanes: simple synthetic polyamine analogues that differentially alter tubulin polymerization” (J Med Chem, 1999).

On to `CCNCCCNCCCNCCCNC[C@@H](C)CC`, for which the Rate (delta OD340 min-1) at Tubulin (Bos taurus) [1] worked out at 0.021; on Tubulin (Bos taurus) [2] it was 0.069; on Tubulin (Bos taurus) [3], 0.69. The Equilibrium OD340 is 0.392 at Tubulin (Bos taurus) [4], 0.247 on Tubulin (Bos taurus) [5], 1.79 at Tubulin (Bos taurus) [7] and 1.09 at Tubulin (Bos taurus) [8]. The Rate at Tubulin (Bos taurus) [6] was 0.205.
On to `NCCCNCCCCNCCCN`, for which the Rate (delta OD340 min-1) at Tubulin (Bos taurus) [1] was found to be 0.055; at Tubulin (Bos taurus) [3], 0.14. For the same compound, the Equilibrium OD340 at Tubulin (Bos taurus) [5] is 0.624; at Tubulin (Bos taurus) [7], 1.31.
In the case of `CCNCCCNCCCNCCCNCC1CCCCCC1`, the Rate (delta OD340 min-1) was determined as 0.25 on Tubulin (Bos taurus) [1], 0.16 at Tubulin (Bos taurus) [2], 0.37 on Tubulin (Bos taurus) [3] and 0.131 at Tubulin (Bos taurus) [6]. Further, the Equilibrium OD340 at Tubulin (Bos taurus) [4] came to 1.01; at Tubulin (Bos taurus) [5], 1.3; on Tubulin (Bos taurus) [7], 2.42; at Tubulin (Bos taurus) [8], 1.71.
Turning to `CCNCCCNCCCNCCCNCC1CC1`, the Rate (delta OD340 min-1) on Tubulin (Bos taurus) [1] is 0.036; on Tubulin (Bos taurus) [2], 0.031; on Tubulin (Bos taurus) [3] it was 0.096; at Tubulin (Bos taurus) [6], 0.131. Besides, the Equilibrium OD340 on Tubulin (Bos taurus) [4] stood at 0.514; at Tubulin (Bos taurus) [5], 0.098; at Tubulin (Bos taurus) [7] it was 0.563; on Tubulin (Bos taurus) [8] it was 1.08.
